Measured values from ChEMBL document CHEMBL4382218, “Design, synthesis and antifungal evaluation of borrelidin derivatives” (Bioorg Med Chem, 2018).
In brackets after ≈: the same amount, converted by molar mass. Activity calls are given as the source filed them. No cut-off for these calls is given here.

How the values were obtained:
Candida parapsilosis [1] = test: Antifungal activity against Candida parapsilosis ATCC 22019 at 100 ug/ml after 48 hrs by micro broth dilution method; assay type: functional, organism-based
Outline: (§1)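 Broth microdilution in RPMI-1640 (NaHCO3, MOPS, pH 7.0). Compounds are dissolved in DMSO and serially diluted 2-fold to eight concentrations, with stocks of […]. Fungal inocula are 2 × 10³ cfu/mL. Plates are incubated 48 h at 28 °C. The MIC is the lowest concentration with no turbidity, and the highest concentration tested is 100 μg/mL.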

Aspergillus fumigatus [2] = test: Antifungal activity against Aspergillus fumigatus CCTCC AF 93048 after 48 hrs by micro broth dilution method; assay type: functional; settings: CCTCC AF 93048, 48 h; outline: as §1
Candida albicans [3] = test: Antifungal activity against Candida albicans ATCC MYA-2876 at 100 ug/ml after 48 hrs by micro broth dilution method; assay type: functional, organism-based; outline: as §1
Candida parapsilosis [4] = test: Antifungal activity against Candida parapsilosis ATCC 22019 after 48 hrs by micro broth dilution method; assay type: functional; settings: Lodderomyces parapsilosis, ATCC 22019, 48 h; outline: as §1
Candida albicans [5] = test: Antifungal activity against Candida albicans ATCC MYA-2876 after 48 hrs by micro broth dilution method; assay type: functional; settings: ATCC MYA-2876, 48 h; outline: as §1
Aspergillus fumigatus [6] = test: Antifungal activity against Aspergillus fumigatus CCTCC AF 93048 at 100 ug/ml after 48 hrs by micro broth dilution method; assay type: functional, organism-based; outline: as §1
HEK-293T = test: Cytotoxicity against HEK293T cells assessed as growth inhibition after 48 hrs by MTT assay; assay type: cell-based; settings: Homo sapiens
Outline: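 293T cells are grown in DMEM with 10% FBS, L-glutamine and penicillin/streptomycin at 37 °C in 5% CO₂. Cells are seeded at 7 × 10³ per well and exposed to six concentrations (0.33-100.0 μM) for 48 h. MTT is then added for 4 h, formazan is dissolved in DMSO and read at 570 nm. IC50 comes from non-linear regression, n = 3 independent experiments.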

[7] = Selectivity index, ratio of IC50 for HEK293T cells to MIC for Candida parapsilosis ATCC 22019; assay type: toxicity; settings: human, read-out: Selectivity Index
[8] = Selectivity index, ratio of IC50 for HEK293T cells to MIC for Candida albicans ATCC MYA-2876; assay type: toxicity; settings: human, read-out: Selectivity Index
[9] = Selectivity index, ratio of IC50 for HEK293T cells to MIC for Aspergillus fumigatus CCTCC AF 93048; assay type: toxicity; settings: human, read-out: Selectivity Index

| SMILES | Activity (Candida parapsilosis [1]) | MIC (Aspergillus fumigatus [2]) [µg/mL] | Activity (Candida albicans [3]) | MIC (Candida parapsilosis [4]) [µg/mL] | MIC (Candida albicans [5]) [µg/mL] | Activity (Aspergillus fumigatus [6]) | IC50 (HEK-293T) [µg/mL] | selectivity ratio [7] | selectivity ratio [8] | selectivity ratio [9] |
| --- | --- | --- | --- | --- | --- | --- | --- | --- | --- | --- |
| C[C@@H]1C[C@H](C)C[C@H](C)[C@@H](O)CC(=O)O[C@H]([C@@H]2CCC[C@H]2C(=O)O)C/C=C/C=C(/C(N)=O)[C@H](O)[C@@H](C)C1 | inactive | > 100 | inactive | > 100 | > 100 | inactive | – | – | – | – |
| C[C@@H]1C[C@H](C)C[C@H](C)[C@@H](O)CC(=O)O[C@H]([C@@H]2CCC[C@H]2C(=O)OCCn2ccnc2)C/C=C/C=C(/C#N)[C@H](O)[C@@H](C)C1 | – | 25 (≈ 42.8 µM) | – | – | – | – | 18.1 (≈ 31 µM) | < 0.18 | < 0.18 | 0.72 |
| C[C@@H]1C[C@H](C)C[C@H](C)[C@@H](O)CC(=O)O[C@H]([C@@H]2CCC[C@H]2C(=O)O)C/C=C/C=C(/C#N)[C@H](O)[C@@H](C)C1 [BORRELIDIN] | – | – | inactive | 50 (≈ 102 µM) | – | inactive | 14 (≈ 28.5 µM) | 0.28 | < 0.14 | < 0.14 |
| C[C@@H]1C[C@H](C)C[C@H](C)[C@@H](O)CC(=O)O[C@H]([C@@H]2CCC[C@H]2C(=O)OCCN2CCCC2)C/C=C/C=C(/C#N)[C@H](O)[C@@H](C)C1 | – | 50 (≈ 85.2 µM) | – | 12.5 (≈ 21.3 µM) | 50 (≈ 85.2 µM) | – | 35.2 (≈ 60 µM) | 2.81 | 0.71 | 0.71 |
| C[C@@H]1C[C@H](C)C[C@H](C)[C@@H](O)CC(=O)O[C@H]([C@@H]2CCC[C@H]2C(=O)OCCN2CCN(C)CC2)C/C=C/C=C(/C#N)[C@H](O)[C@@H](C)C1 | – | 50 (≈ 81.2 µM) | – | 25 (≈ 40.6 µM) | 100 (≈ 162 µM) | – | 58.5 (≈ 94.9 µM) | 2.34 | 0.58 | 1.17 |
| C[C@@H]1C[C@H](C)C[C@H](C)[C@@H](O)CC(=O)O[C@H]([C@@H]2CCC[C@H]2C(=O)OCCN(C)C)C/C=C/C=C(/C#N)[C@H](O)[C@@H](C)C1 | – | – | – | 100 (≈ 178 µM) | 100 (≈ 178 µM) | inactive | 39.2 (≈ 70 µM) | 0.39 | 0.39 | < 0.39 |
| C[C@@H]1C[C@H](C)C[C@H](C)[C@@H](O)CC(=O)O[C@H]([C@@H]2CCC[C@H]2C(=O)OCCN2CCN(CCC3OCCO3)CC2)C/C=C/C=C(/C#N)[C@H](O)[C@@H](C)C1 | inactive | 12.5 (≈ 17.8 µM) | inactive | – | – | – | > 70.1 | < 0.7 | < 0.7 | > 5.61 |
| C[C@@H]1C[C@H](C)C[C@H](C)[C@@H](O)CC(=O)O[C@H]([C@@H]2CCC[C@H]2C(=O)OCCN2CCOCC2)C/C=C/C=C(/C#N)[C@H](O)[C@@H](C)C1 | – | – | – | 100 (≈ 166 µM) | 100 (≈ 166 µM) | inactive | 28 (≈ 46.5 µM) | 0.28 | 0.28 | < 0.28 |
| C[C@@H]1C[C@H](C)C[C@H](C)[C@@H](O)CC(=O)O[C@H]([C@@H]2CCC[C@H]2C(=O)OCCN2CCN(Cc3ccc4ccccc4c3)CC2)C/C=C/C=C(/C#N)[C@H](O)[C@@H](C)C1 | inactive | – | inactive | – | – | inactive | – | – | – | – |
| C[C@@H]1C[C@H](C)C[C@H](C)[C@@H](O)CC(=O)O[C@H]([C@@H]2CCC[C@H]2C(=O)OCCN2CCN(CC3CC3)CC2)C/C=C/C=C(/C#N)[C@H](O)[C@@H](C)C1 | inactive | 50 (≈ 76.2 µM) | inactive | – | – | – | 17 (≈ 26 µM) | < 0.17 | < 0.17 | 0.34 |
| C[C@@H]1C[C@H](C)C[C@H](C)[C@@H](O)CC(=O)O[C@H]([C@@H]2CCC[C@H]2C(=O)OCCN2CCN(CC3CCCCC3)CC2)C/C=C/C=C(/C#N)[C@H](O)[C@@H](C)C1 | inactive | 25 (≈ 35.8 µM) | inactive | – | – | – | 23 (≈ 33 µM) | < 0.23 | < 0.23 | 0.92 |
| C[C@@H]1[C@H](O)[C@@H](C)/C=C/C=C/C=C/C=C/C=C/C=C/C=C/[C@H](O[C@@H]2O[C@H](C)[C@@H](O)[C@H](N)[C@@H]2O)C[C@@H]2O[C@](O)(C[C@@H](O)C[C@@H](O)[C@H](O)CC[C@@H](O)C[C@@H](O)CC(=O)O[C@H]1C)C[C@H](O)[C@H]2C(=O)O [AMPHOTERICIN B] | – | 2 (≈ 2.16 µM) | – | 1 (≈ 1.08 µM) | 2 (≈ 2.16 µM) | – | – | – | – | – |
| CCC(=O)NNC(=O)[C@@H]1CCC[C@H]1[C@@H]1C/C=C/C=C(/C#N)[C@H](O)[C@@H](C)C[C@H](C)C[C@H](C)C[C@H](C)[C@@H](O)CC(=O)O1 | inactive | – | inactive | – | – | inactive | – | – | – | – |
| C[C@@H]1C[C@H](C)C[C@H](C)[C@@H](O)CC(=O)O[C@H]([C@@H]2CCC[C@H]2C(=O)OCCN2CCCCC2)C/C=C/C=C(/C#N)[C@H](O)[C@@H](C)C1 | – | 50 (≈ 83.2 µM) | – | 100 (≈ 166 µM) | 100 (≈ 166 µM) | – | 27.6 (≈ 46 µM) | 0.28 | 0.28 | 0.55 |
| C=CCN1CCN(CCOC(=O)[C@@H]2CCC[C@H]2[C@@H]2C/C=C/C=C(/C#N)[C@H](O)[C@@H](C)C[C@H](C)C[C@H](C)C[C@H](C)[C@@H](O)CC(=O)O2)CC1 | inactive | 12.5 (≈ 19.5 µM) | inactive | – | – | – | 22 (≈ 34.3 µM) | < 0.22 | < 0.22 | 1.76 |
